For orientation: inhibition means the drop in the measured response relative to a control, in per cent. The term GI50 denotes the concentration at which growth is held to half of that of the control.

Assay [1] concerns the target Signal transducer and activator of transcription 3 (Homo sapiens) (UniProt P40763). The experiment in a line: Inhibition of STAT3 phosphorylation in human 786-O cells at 8 uM measured after 48 hrs by immunoblot analysis relative to control. For orientation: A western blot detects proteins with antibodies after separation by electrophoresis.
The target of assay [2] is Eukaryotic translation initiation factor 2 subunit 2 (Homo sapiens) (UniProt P20042). The experiment in a line: Inhibition of eIF2beta phosphorylation in human 786-O cells at 8 uM measured after 48 hrs by immunoblot analysis relative to control.
Assay [3] has as its target Serine/threonine-protein kinase Chk1 (Homo sapiens) (UniProt O14757). The experiment in a line: Inhibition of human recombinant CHK1 at 2 uM by Eurofins kinase assay relative to control.
The species named for assay [4] is Homo sapiens. The experiment in a line: Inhibition of human recombinant GST tagged CDK1/cyclin B expressed in insect cells at 2 uM by Eurofins kinase assay relative to control.
Assay [5] is described as follows: Upregulation of PARP cleavage in human U-937 cells by measuring signal 2 at 15 uM measured after 48 hrs by immunoblot analysis. It is filed as functional. Put shortly:
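U937 lymphoma cells grown in RPMI with 2 mM L-glutamine, 1 % pen/strep and 10 % FCS; exposed to compound or DMSO solvent control for 48 h. Total cellular proteins harvested and immunoblotted with an antibody against phosphorylated CK2-substrate motifs and for PARP. Read-out is the densitometric ratio of cleaved to uncleaved PARP signal. Representative of two independent experiments.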

The test system of assay [6] is 786-0. The experiment in a line: Induction of cell death in human 786-0 cells assessed as cell viability measured after 11 hrs by CellCyteX live-cell microscopy analysis. It is filed as functional, cell-based. The following applies: dose 10-20 µM. Put shortly: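 786-O cells seeded at 3×10³ per well and grown 24 h. Compound was then added in culture medium containing 125 nM Cytotox Green, at 0.2% (v/v) final DMSO, and kept at 37 °C in 5% CO₂. Green fluorescence images of dead cells were taken every 3 h by live-cell microscopy and normalized to the DMSO control. Results are representative of three independent measurements.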

The target of assay [7] is T1, Hsp90 co-chaperone Cdc37 (Homo sapiens) (UniProt Q16543).
T1 sequence (whole entry): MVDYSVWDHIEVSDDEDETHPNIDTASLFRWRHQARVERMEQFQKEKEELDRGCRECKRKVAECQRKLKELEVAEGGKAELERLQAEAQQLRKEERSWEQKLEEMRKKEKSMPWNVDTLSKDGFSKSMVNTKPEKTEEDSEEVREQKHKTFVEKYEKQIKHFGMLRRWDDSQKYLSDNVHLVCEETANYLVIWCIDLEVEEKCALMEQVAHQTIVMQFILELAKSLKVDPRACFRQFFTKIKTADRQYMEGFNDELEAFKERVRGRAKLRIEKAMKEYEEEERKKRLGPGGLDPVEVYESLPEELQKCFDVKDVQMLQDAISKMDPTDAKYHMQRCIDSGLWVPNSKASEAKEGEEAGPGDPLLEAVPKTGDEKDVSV
The experiment in a line: Inhibition of CDC37 phosphorylation in human 786-O cells at 10 uM measured after 48 hrs by immunoblot analysis relative to control.

Assay [8] concerns the target Mitogen-activated protein kinase 12 (Homo sapiens) (UniProt P53778). The experiment in a line: Inhibition of human recombinant MAPK12 at 2 uM by Eurofins kinase assay relative to control.
The target of assay [9] is Casein kinase I isoform gamma-1 (Homo sapiens) (UniProt Q9HCP0). The experiment in a line: Inhibition of human recombinant GST tagged CSNK1G1 expressed in insect cells at 2 uM by Eurofins kinase assay relative to control.
The target of assay [10] is Homeodomain-interacting protein kinase 1 (Homo sapiens) (UniProt Q86Z02). The experiment in a line: Inhibition of human recombinant HIPK1 at 2 uM by Eurofins kinase assay relative to control.
Assay [11] has as its target CDC7/DBF4 (Cell division cycle 7-related protein kinase/Activator of S phase kinase) (Homo sapiens) (UniProt Q9UBU7+O00311). The experiment in a line: Inhibition of human recombinant GST tagged CDC7/DBF4 expressed in Baculovirus expression system at 2 uM by Eurofins kinase assay relative to control.
Assay [12] has as its target Signal transducer and activator of transcription 3 (Homo sapiens) (UniProt P40763). The experiment in a line: Inhibition of STAT3 phosphorylation in human 786-O cells at 10 uM measured after 48 hrs by immunoblot analysis relative to control.
Assay [13] can be described thus: Upregulation of PARP cleavage in human U-937 cells by measuring signal 2 at 10 uM measured after 48 hrs by immunoblot analysis. It is filed as functional. In outline: (§1)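 U937 cells exposed to compound or DMSO for 48 h, then lysed in Laemmli buffer. Lysates were run on 8–16% gradient SDS-PAGE, semi-dry blotted to PVDF and probed for PARP. Detection used IR-fluorescent secondary antibodies. The cleaved/uncleaved PARP signal ratio was obtained by densitometry. Results are representative of two independent experiments.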

Assay [14] concerns the target Homeodomain-interacting protein kinase 2 (Homo sapiens) (UniProt Q9H2X6). The experiment in a line: Inhibition of human recombinant HIPK2 at 2 uM by Eurofins kinase assay relative to control.
Assay [15] deals with 786-0. The experiment in a line: Antiproliferative activity against human 786-0 cells assessed as inhibition of cell growth at 30 uM measured after 3 to 4 days by MTT assay relative to control. It is filed as functional. The settings on record: time 3-4 day. In outline:
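786-O cells (RPMI, 10% FCS) seeded at 5000 per well and left overnight. Compound was added at a single 30 µM concentration in 1% FCS medium (DMSO max. 0.2%). Cells grew 3–4 days at 37 °C, 5% CO₂, with no medium change, and were read by MTT. Percent inhibition is the mean of duplicates that differed by ≤10%.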
(In general: Tetrazolium assays rely on reduction of a dye to a coloured formazan, in cell work by metabolically active cells.)

The target in assay [16] is Dual specificity tyrosine-phosphorylation-regulated kinase 1B (Homo sapiens) (UniProt Q9Y463). The experiment in a line: Inhibition of human recombinant DYRK1B at 2 uM by Eurofins kinase assay relative to control.
The subject of assay [17] is Receptor-type tyrosine-protein kinase FLT3 (Homo sapiens), P36888 [D835Y]. The experiment in a line: Inhibition of human recombinant his tagged FLT3 D835Y expressed in insect cells at 2 uM by Eurofins kinase assay relative to control.
Assay [18] relates to Mast/stem cell growth factor receptor Kit (Homo sapiens), P10721 [D816H]. The experiment in a line: Inhibition of human recombinant GST/His tagged KIT D816H mutant expressed in insect cells at 2 uM by Eurofins kinase assay relative to control.
Assay [19] is described as follows: Upregulation of PARP cleavage in human U-937 cells by measuring signal 1 at 10 uM measured after 48 hrs by immunoblot analysis. It is filed as functional. Put shortly: as §1
Assay [20] has as its target cAMP-dependent protein kinase catalytic subunit alpha (Homo sapiens) (UniProt P17612). The experiment in a line: Inhibition of human recombinant PRKACA at 2 uM by Eurofins kinase assay relative to control.
Assay [21] relates to U-937. The experiment in a line: Antiproliferative activity against human U-937 cells assessed as inhibition of cell growth measured after 3 to 4 days by MTT assay. It is filed as functional. The following applies: time 3-4 day. In outline:
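786-O or U937 cells grown in RPMI with 2 mM L-glutamine, 1% pen/strep and 10% FCS. Cells were seeded at 5000 per well and left overnight, then switched to 1% FCS medium containing compound or DMSO (max. 0.2% final). Growth ran 3–4 days at 37 °C in 5% CO₂ without medium change, followed by MTT read-out. GI50 is the mean ± SD of at least two independent experiments.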

Signal transducer and activator of transcription 3 (Homo sapiens), sequence (P40763 whole entry): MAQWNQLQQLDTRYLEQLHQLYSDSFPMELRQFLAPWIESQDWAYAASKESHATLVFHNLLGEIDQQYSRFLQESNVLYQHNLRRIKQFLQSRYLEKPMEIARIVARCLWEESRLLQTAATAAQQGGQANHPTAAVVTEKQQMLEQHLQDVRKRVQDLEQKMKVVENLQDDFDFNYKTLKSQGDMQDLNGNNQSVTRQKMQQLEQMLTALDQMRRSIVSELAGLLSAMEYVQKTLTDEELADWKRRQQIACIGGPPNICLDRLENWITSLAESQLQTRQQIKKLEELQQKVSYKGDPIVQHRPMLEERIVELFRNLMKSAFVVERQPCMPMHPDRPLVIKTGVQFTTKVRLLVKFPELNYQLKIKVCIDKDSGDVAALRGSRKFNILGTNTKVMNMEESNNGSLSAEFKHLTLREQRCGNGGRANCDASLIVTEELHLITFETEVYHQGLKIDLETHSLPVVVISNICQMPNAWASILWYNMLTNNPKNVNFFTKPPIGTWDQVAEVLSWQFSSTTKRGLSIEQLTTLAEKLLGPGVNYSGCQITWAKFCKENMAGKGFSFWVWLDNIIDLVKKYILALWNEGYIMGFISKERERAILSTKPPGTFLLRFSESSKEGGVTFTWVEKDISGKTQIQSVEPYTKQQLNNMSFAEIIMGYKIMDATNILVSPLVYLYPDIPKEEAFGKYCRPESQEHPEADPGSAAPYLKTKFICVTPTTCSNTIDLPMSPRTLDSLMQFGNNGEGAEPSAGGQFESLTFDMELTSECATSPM
Homeodomain-interacting protein kinase 1 (Homo sapiens), sequence (Q86Z02 whole entry, looked up): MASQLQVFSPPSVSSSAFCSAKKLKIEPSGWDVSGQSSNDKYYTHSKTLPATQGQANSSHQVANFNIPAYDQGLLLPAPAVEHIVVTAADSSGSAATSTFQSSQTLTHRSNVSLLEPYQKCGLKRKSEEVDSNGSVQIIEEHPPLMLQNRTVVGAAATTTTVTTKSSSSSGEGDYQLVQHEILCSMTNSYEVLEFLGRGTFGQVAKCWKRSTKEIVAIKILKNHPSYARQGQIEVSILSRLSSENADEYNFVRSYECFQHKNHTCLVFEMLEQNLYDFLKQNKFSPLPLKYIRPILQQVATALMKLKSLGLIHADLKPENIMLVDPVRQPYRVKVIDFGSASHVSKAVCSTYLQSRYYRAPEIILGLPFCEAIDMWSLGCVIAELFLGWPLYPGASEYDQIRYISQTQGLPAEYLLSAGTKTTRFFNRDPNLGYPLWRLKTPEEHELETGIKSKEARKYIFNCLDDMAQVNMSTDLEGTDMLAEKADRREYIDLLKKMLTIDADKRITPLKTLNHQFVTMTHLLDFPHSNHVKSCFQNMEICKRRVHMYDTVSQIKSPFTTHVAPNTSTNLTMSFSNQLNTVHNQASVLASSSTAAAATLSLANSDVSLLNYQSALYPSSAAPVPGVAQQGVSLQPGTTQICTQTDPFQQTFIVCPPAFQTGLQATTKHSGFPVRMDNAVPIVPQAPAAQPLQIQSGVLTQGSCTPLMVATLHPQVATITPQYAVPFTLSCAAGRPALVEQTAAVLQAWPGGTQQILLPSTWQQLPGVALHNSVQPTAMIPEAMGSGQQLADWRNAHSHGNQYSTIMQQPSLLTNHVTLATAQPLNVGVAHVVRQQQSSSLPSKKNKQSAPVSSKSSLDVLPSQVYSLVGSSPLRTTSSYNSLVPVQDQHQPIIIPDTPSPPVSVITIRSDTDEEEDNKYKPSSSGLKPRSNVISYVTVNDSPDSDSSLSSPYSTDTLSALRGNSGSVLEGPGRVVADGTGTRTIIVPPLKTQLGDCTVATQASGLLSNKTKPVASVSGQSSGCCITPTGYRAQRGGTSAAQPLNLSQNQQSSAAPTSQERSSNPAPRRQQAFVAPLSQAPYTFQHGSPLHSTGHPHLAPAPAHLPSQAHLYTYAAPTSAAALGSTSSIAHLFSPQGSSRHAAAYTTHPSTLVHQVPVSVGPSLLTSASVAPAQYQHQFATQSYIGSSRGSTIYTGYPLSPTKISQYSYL
Homeodomain-interacting protein kinase 2 (Homo sapiens), sequence (Q9H2X6 whole entry, looked up): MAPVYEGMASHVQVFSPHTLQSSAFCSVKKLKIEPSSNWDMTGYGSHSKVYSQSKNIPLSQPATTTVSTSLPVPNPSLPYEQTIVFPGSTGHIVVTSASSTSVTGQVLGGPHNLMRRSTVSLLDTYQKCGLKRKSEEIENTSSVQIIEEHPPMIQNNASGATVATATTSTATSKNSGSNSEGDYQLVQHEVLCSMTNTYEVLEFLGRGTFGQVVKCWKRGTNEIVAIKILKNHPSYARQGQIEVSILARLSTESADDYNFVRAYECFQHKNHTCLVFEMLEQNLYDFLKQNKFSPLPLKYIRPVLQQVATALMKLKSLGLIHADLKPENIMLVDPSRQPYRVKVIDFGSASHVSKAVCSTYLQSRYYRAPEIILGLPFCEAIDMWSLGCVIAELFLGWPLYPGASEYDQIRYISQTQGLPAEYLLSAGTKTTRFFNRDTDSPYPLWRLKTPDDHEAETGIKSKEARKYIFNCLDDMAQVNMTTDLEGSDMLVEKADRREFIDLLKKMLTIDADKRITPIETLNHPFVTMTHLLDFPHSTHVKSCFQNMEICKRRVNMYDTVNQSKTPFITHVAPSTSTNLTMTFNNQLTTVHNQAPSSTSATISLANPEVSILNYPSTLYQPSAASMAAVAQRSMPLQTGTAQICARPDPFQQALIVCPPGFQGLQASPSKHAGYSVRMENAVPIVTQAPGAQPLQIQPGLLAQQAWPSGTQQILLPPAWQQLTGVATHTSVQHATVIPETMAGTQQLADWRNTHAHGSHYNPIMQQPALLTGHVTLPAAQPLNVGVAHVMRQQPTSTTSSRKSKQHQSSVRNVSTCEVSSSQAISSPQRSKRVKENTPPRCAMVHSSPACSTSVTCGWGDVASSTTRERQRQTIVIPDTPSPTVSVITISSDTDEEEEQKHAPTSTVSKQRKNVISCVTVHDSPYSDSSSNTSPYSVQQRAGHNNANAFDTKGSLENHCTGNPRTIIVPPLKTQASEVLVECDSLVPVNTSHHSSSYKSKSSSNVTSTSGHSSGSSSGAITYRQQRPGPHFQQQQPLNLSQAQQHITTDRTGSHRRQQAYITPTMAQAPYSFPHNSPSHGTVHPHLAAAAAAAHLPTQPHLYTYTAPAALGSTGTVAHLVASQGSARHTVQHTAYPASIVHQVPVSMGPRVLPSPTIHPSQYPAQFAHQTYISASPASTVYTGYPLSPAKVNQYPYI
CDC7/DBF4 (Cell division cycle 7-related protein kinase/Activator of S phase kinase) (Homo sapiens), sequence (O00311 whole entry, looked up): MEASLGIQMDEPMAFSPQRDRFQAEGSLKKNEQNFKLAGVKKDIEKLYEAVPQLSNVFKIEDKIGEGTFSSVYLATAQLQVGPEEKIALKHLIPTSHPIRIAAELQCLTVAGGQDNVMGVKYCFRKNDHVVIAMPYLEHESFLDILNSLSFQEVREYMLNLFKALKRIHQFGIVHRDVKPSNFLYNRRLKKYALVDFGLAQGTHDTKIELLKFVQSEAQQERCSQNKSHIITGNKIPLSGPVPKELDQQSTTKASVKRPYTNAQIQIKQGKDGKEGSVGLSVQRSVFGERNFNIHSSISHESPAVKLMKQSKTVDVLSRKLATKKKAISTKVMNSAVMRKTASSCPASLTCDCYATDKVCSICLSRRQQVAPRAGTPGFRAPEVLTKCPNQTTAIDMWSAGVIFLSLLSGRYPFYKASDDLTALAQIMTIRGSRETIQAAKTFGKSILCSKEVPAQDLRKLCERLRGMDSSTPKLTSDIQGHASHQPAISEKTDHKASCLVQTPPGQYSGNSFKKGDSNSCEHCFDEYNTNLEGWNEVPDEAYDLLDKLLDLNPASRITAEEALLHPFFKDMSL
CDC7/DBF4 (Cell division cycle 7-related protein kinase/Activator of S phase kinase) (Homo sapiens), sequence (Q9UBU7 whole entry, looked up): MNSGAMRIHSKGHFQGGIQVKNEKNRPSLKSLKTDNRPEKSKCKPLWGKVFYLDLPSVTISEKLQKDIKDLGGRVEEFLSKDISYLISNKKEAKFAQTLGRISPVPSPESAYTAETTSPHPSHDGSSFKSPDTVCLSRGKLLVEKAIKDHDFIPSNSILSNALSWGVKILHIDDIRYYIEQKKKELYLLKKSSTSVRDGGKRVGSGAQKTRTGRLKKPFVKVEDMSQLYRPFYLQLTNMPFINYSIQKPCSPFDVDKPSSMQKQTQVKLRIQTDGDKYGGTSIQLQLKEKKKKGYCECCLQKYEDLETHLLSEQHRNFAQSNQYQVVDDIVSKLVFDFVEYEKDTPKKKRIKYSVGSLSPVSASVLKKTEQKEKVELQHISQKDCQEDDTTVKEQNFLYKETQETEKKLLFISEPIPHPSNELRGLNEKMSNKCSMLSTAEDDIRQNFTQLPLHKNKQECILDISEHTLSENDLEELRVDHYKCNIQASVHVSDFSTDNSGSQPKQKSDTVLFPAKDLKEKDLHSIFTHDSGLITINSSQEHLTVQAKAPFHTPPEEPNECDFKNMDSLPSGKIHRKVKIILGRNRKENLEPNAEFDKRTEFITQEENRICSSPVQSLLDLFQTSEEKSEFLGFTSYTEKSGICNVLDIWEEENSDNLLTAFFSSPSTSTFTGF
Eukaryotic translation initiation factor 2 subunit 2 (Homo sapiens), sequence (P20042 whole entry): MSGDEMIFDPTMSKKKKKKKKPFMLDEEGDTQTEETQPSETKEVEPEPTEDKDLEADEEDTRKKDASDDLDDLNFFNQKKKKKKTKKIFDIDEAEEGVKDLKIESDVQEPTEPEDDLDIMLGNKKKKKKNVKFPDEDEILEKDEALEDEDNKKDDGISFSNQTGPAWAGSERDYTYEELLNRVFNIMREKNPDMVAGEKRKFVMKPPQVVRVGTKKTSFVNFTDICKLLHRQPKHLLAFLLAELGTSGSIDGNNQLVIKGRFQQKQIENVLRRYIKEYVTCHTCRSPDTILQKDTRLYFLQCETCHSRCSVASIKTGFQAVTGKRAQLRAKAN

For `Clc1ccc(N2CCN(c3ncnc4sc5c(c34)CCNC5)CC2)cc1.O=C(O)C(F)(F)F`, the inhibition in [1] was found to be 80%; in assay [2] it was 32%; in assay [3], 16%; in [4] it was 4%; in assay [7], 12%; in assay [8] it was 5%. Further, the inhibition in assay [9] amounted to 21%; in [10] it was 5%; in [11] it was 0%; in assay [12], 97%; in assay [14], 15%; in assay [16], 2%. Further, the inhibition came to 11% in assay [17], 4% in assay [18] and 6% in assay [20]. Further, the Activity in assay [5] was 72%; in assay [6], “Dose-dependent-effect”; in [13], 38%; in assay [19], 89%. Further, in assay [15], the inhibition at 30 µM was found to be 102%. For the same molecule, the GI50 in assay [21] is 7.5 µM.

Values taken from ChEMBL document CHEMBL6096655, “Discovery of a novel, selective CK2 inhibitor class with an unusual basic scaffold” (Eur J Med Chem, 2025).
